In ChEMBL document CHEMBL1147212, “Quinone reductase induction activity of methoxylated analogues of resveratrol” (2007) one finds Activity, viability and fold induction data, which are given here for 27 compounds.

Calls of active or inactive are those of the source. The rule behind the calls is not given here.

Assay [1] can be described thus: ABTS radical scavenging activity assessed as trolox equivalent antioxidant capacity. It is filed as functional. The essentials: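 ABTS radical cation diluted in PBS pH 7.4 to absorbance 0.700 (±0.02) at 734 nm, 25 °C. Compound added from ethanol stock. Absorbance decrease read at 1, 3 and 5 min. Percent reduction at 5 min plotted against concentration ([…] as printed); slope divided by Trolox slope gives TEAC. Run at least three times on separate occasions.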

Assay [2] can be described thus: Cytotoxicity against mouse Hepa 1c1c7 cells assessed as cell viability at 12.5 uM after 24 hrs by MTT assay. Type of assay: functional. The settings on record: Hepa-1c1c7, 24 h, read-out: Activity. The essentials:
(§1)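 Hepa 1c1c7 murine hepatoma cells exposed for 24 h to compound from DMSO stock, serially diluted to final […], with DMSO ≤1% final. MTT then added for 3 h, cells lysed, and formazan read at 590 nm. Blank-subtracted absorbance expressed as % of untreated control wells. Mean of at least three independent determinations.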
On the technique in general: Tetrazolium assays rely on reduction of a dye to a coloured formazan, in cell work by metabolically active cells.

For assay [3], the system named is Hepa 1c1c7. The assay can be described thus: Induction of quinone reductase activity in mouse Hepa 1c1c7 cells at 12.5 uM after 24 hrs relative to control. Type of assay: cell-based. The essentials: (§2)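 Cells seeded at 10⁴/well and grown 24 h in α-MEM with 10% FCS, 5% CO₂, 37 °C. They were then exposed 24 h to compound (DMSO ≤0.5% final), using the same concentration as the viability test. Lysis used digitonin/EDTA. MTT-coupled menadione reduction mix was added (Tris pH 7.4, FAD, G6P, NADP, G6PDH). Reaction stopped after 5 min with dicoumarol and read at 590 nm. Result is blank-corrected treated/control (0.5% DMSO) ratio, mean ± SD, n = 3. Lines 12-14 used the c1 mutant, which lacks CYP1A1-dependent AHH activity.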

Assay [4] can be described thus: Cytotoxicity against mouse Hepa 1c1c7 cells assessed as cell viability at 1 uM after 24 hrs by MTT assay. It is filed as functional. The note with it: Hepa-1c1c7, 24 h, read-out: Activity. The essentials: as §1
For assay [5], the system named is Hepa 1c1c7. Put plainly: Induction of quinone reductase activity in mouse Hepa 1c1c7 cells at 1 uM after 24 hrs relative to control. It is filed as cell-based. In a few lines: as §2
Assay [6] is described as follows: Cytotoxicity against mouse Hepa 1c1c7 cells assessed as cell viability at 5 uM after 24 hrs by MTT assay. It is filed as functional. The settings on record: Hepa-1c1c7, 24 h, read-out: Activity. In a few lines: as §1
Assay [7] deals with Hepa 1c1c7. Put plainly: Induction of quinone reductase activity in mouse Hepa 1c1c7 cells at 5 uM after 24 hrs relative to control. It is filed as cell-based. The essentials:
as §2

The test system of assay [8] is Hepa 1c1c7c1. The assay can be described thus: Induction of quinone reductase in mouse mutant Hepa 1c1c7c1 cells at 12.5 uM after 24 hrs relative to control. It is filed as cell-based. The essentials:
as §2

Assay [9] has as its system Hepa 1c1c7. The assay can be described thus: Induction of quinone reductase activity in mouse Hepa 1c1c7 cells assessed as concentration required to double the enzyme activity. It is filed as cell-based. In a few lines:
(§3)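 Hepa 1c1c7 wild-type or AHH-deficient c1 mutant cells, 10⁴ per well, grown for 24 h in α-MEM with 10% FCS at 37 °C and 5% CO₂, then exposed to compound from DMSO stock (final DMSO ≤0.5%) for 24 h. Cells were digitonin/EDTA-lysed and given an NADP/G6P-regenerating mix with FAD, MTT and menadione for 5 min. The reaction was stopped with dicoumarol and read at 590 nm; CD is the concentration doubling QR activity versus the DMSO control.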

Assay [10] deals with Hepa 1c1c7c1. The assay can be described thus: Induction of quinone reductase activity in mouse mutant Hepa 1c1c7c1 cells assessed as concentration required to double the enzyme activity. Type of assay: cell-based. In a few lines: as §3
The nature of assay [11]: Cytotoxicity against mouse Hepa 1c1c7 cells assessed as cell viability at 6.3 uM after 24 hrs by MTT assay. Type of assay: functional. The note with it: Hepa-1c1c7, 24 h, read-out: Activity. In a few lines: as §1
In assay [12] the test system is Hepa 1c1c7. Put plainly: Induction of quinone reductase activity in mouse Hepa 1c1c7 cells at 6.3 uM after 24 hrs relative to control. Type of assay: cell-based. In a few lines:
as §2

A short description of assay [13]: Cytotoxicity against mouse Hepa 1c1c7 cells assessed as cell viability at 25 uM after 24 hrs by MTT assay. It is filed as functional. The settings on record: Hepa-1c1c7, 24 h, read-out: Activity. In a few lines: as §1
Assay [14] concerns Hepa 1c1c7. Put plainly: Induction of quinone reductase activity in mouse Hepa 1c1c7 cells at 25 uM after 24 hrs relative to control. Type of assay: cell-based. The essentials:
as §2

In the case of `Oc1cc(O)cc(/C=C/c2ccccc2)c1` [PINOSYLVIN], the values for the Activity (in assay [1]; in the assay with Hepa 1c1c7 [3]) were 2.04 and 1.07, respectively. Moreover, in assay [2], the viability at 12.5 µM was determined as 61%.

Take `COc1ccc(/C=C\c2ccc(OC)c(OC)c2)cc1` [7Z-3,4,4'-TRIMETHOXYSTILBENE]: in assay [4], the viability at 1 µM worked out at 86%. This compound gave an Activity in the assay on Hepa 1c1c7 [5] of under 1.

In the case of `COc1ccc(/C=C/c2cc(OC)c(OC)c(OC)c2)cc1`, the viability at 1 µM in assay [4] turned out to be 86%. The same compound gave an Activity with Hepa 1c1c7 [5] of under 1.

Turning to `COc1ccc(/C=C\c2ccc(OC)c(O)c2)cc1`, the Activity in [1] was 1.11; in the assay with Hepa 1c1c7 [7], under 1. The viability at 5 µM in [6] was found to be 75%.

As for `COc1ccc(/C=C/c2cc(O)cc(O)c2)cc1` [RESVERATROL 4'-METHYL ETHER], the figures for the Activity (in assay [1]; in the assay with Hepa 1c1c7 [3]) were 2.49 and 1.14, respectively. Moreover, the viability at 12.5 µM in [2] was 87%.

For `COc1ccc(/C=C\c2ccc(OC)cc2)cc1`, the viability at 12.5 µM in assay [2] is 64%. Also, the Activity with Hepa 1c1c7 [3] amounted to 1.06.

Consider `COc1ccc(/C=C/c2cccc(O)c2)cc1`, for which the Activity in assay [1] is 1.11; in the assay with Hepa 1c1c7 [3], 1.08. Further, the viability at 12.5 µM in assay [2] was found to be 81%.

Regarding `COc1ccc(/C=C/c2ccc(OC)cc2)cc1`, the viability at 12.5 µM in [2] was determined as 67%. For the same compound, the Activity with Hepa 1c1c7 [3] was 1.14.

For the compound `COc1ccc(/C=C/c2c(OC)cccc2OC)cc1`, the viability at 12.5 µM in assay [2] was found to be 90%. For the same compound, the Activity with Hepa 1c1c7 [3] turned out to be 1.92; in the assay on Hepa 1c1c7c1 [8], 1.05 µM.

As for `COc1ccc(/C=C\c2cccc(O)c2)cc1`, the results for the Activity (in assay [1]; in the assay with Hepa 1c1c7 [7]) were 1.04 and under 1, respectively. In addition, the viability at 5 µM in assay [6] worked out at 90%.

Regarding `O=c1cc(-c2ccccc2)oc2ccc3ccccc3c12`, the Activity in the assay on Hepa 1c1c7 [9] turned out to be 0.028 µM. Also, the result in the assay with Hepa 1c1c7c1 [10] was inactive.

Consider `COc1ccc(/C=C\c2cc(OC)c(OC)c(OC)c2)cc1`, for which, in assay [4], the viability at 1 µM was 88%. Also, the Activity with Hepa 1c1c7 [5] is under 1.

With `COc1ccc(/C=C/c2cc(OC)cc(OC)c2)cc1` [TRISMETHOXYRESVERATROL], in [4], the viability at 1 µM was determined as 94%. This compound also came in with an Activity in the assay with Hepa 1c1c7 [5] of under 1.

As for `COc1ccc(/C=C/c2ccccc2OC)cc1`, the viability at 12.5 µM in assay [2] was determined as 58%. In [11], the viability at 6.3 µM is 73%. Also, the Activity came to 1.8 in the assay with Hepa 1c1c7 [12] and 2.04 with Hepa 1c1c7 [3]. The same compound showed a fold induction with Hepa 1c1c7c1 [8] of 1.14.

Regarding `COc1ccc(/C=C/c2ccccc2O)cc1` [2-hydroxy-4'-methoxystilbene], in assay [2], the viability at 12.5 µM worked out at 80%. The compound further gave an Activity with Hepa 1c1c7 [3] of 1.13.

As for `Oc1ccc(/C=C/c2cc(O)cc(O)c2)cc1` [RESVERATROL], the Activity in [1] stood at 2.74; with Hepa 1c1c7 [3] it was 1.24; in the assay on Hepa 1c1c7 [14] it was 1.5. Moreover, the viability at 12.5 µM in assay [2] was 80%. In addition, the fold induction in the assay with Hepa 1c1c7c1 [8] was 1.16. Moreover, the viability at 25 µM in assay [13] amounted to 55%.

`COc1ccc(/C=C/c2cccc(OC)c2)cc1`: in [2], the viability at 12.5 µM worked out at 90%. In the assay on Hepa 1c1c7 [3], this compound returned an Activity of 1.44. In addition, the fold induction in the assay on Hepa 1c1c7c1 [8] was under 1.

Turning to `COc1ccc(/C=C\c2cc(O)cc(O)c2)cc1`, the Activity in assay [1] worked out at 1.86; with Hepa 1c1c7 [3], 1.04. Also, the viability at 12.5 µM in assay [2] is 96%.

`COc1ccc(/C=C\c2cc(OC)cc(OC)c2)cc1` [8Z-3,4',5-TRIMETHOXYSTILBENE]: the viability at 1 µM in [4] was found to be 82%. In the assay on Hepa 1c1c7 [5], this compound came in with an Activity of under 1.

For `COc1ccc(/C=C\c2ccccc2OC)cc1`, in assay [4], the viability at 1 µM turned out to be 56%. Moreover, the Activity with Hepa 1c1c7 [5] is under 1.

For `C[S+]([O-])CCCCN=C=S` (stereo unspecified), the Activity in the assay on Hepa 1c1c7 [9] is 0.26 µM; in the assay with Hepa 1c1c7c1 [10], 0.28 µM.

In the case of `COc1ccc(/C=C/c2ccc(OC)cc2OC)cc1`, in assay [2], the viability at 12.5 µM was determined as 58%. This compound also gave an Activity with Hepa 1c1c7 [3] of 1.18.

In the case of `COc1ccc(/C=C\c2ccc(OC)cc2OC)cc1`, the viability at 1 µM in assay [4] was found to be 85%. This compound also gave an Activity in the assay on Hepa 1c1c7 [5] of under 1.

As for `COc1ccc(/C=C/c2ccc(OC)c(O)c2)cc1`, the Activity in assay [1] worked out at 1.29; in the assay with Hepa 1c1c7 [3] it was 1.33. Moreover, in assay [2], the viability at 12.5 µM turned out to be 77%.

For `COc1ccccc1/C=C/c1ccccc1OC`, the viability at 12.5 µM in [2] stood at 82%. This compound registered an Activity in the assay on Hepa 1c1c7 [3] of 1.81. In the assay on Hepa 1c1c7c1 [8], this compound gave a fold induction of under 1.

`COc1ccc(/C=C\c2cccc(OC)c2)cc1`: in assay [4], the viability at 1 µM worked out at 92%. In addition, in the assay with Hepa 1c1c7 [5], the Activity was under 1.

For `COc1ccc(/C=C/c2ccc(OC)c(OC)c2)cc1`, in [4], the viability at 1 µM came out at 100%. In the assay on Hepa 1c1c7 [5], this compound showed an Activity of under 1.

The fold induction is the ratio of treated to control signal. A high value points to a large rise in signal.
